Measured values from ChEMBL document CHEMBL1151773, “Synthesis and biological evaluation of amide derivatives of (5,6-dimethoxy-2,3-dihydro-1H-inden-1-yl)acetic acid as anti-inflammatory agents with reduced gastrointestinal ulcerogenecity” (Eur J Med Chem, 2008).

Legend:
[1] = tested on: Mus musculus; assay: Analgesic activity in Swiss albino mouse assessed as inhibition of acetic acid-induced writhing at 100 mg/kg, po administered 60 mins before acetic acid challenge after 5 to 15 mins relative to control; type: functional
How it was run: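 Female Swiss albino mice, 20±5 g, fasted overnight with free water access, dosed orally; 1 h later injected i.p. with 1% v/v acetic acid at 0.1 ml/10 g. Writhes (full hind-limb extension) counted for 15 min, starting 5 min after injection; only animals giving 20 or more writhes used. % inhibition = 100(1−Wt/Wc) vs control group mean; six animals per group.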

[2] = tested on: Rattus norvegicus; assay: Antiinflammatory activity in […] 50 mg/kg, ip pretreated Wistar rat assessed as inhibition carrageenan-induced hind paw edema volume at 100 mg/kg, po administered 60 mins before carrageenan challenge measured after 1 hr; type: functional
How it was run: (§1)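 Rats pretreated with SKF-525A 50 mg/kg i.p.; 1 h later oral dose at 100 mg/kg. 1 h after dosing, 0.1 ml of 1% carrageenan given subplantar into the right hind paw.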

[3] = tested on: Rattus norvegicus; assay: Antiinflammatory activity in […] 50 mg/kg, ip pretreated Wistar rat assessed as inhibition of carrageenan-induced hind paw edema volume at 100 mg/kg, po administered 60 mins before carrageenan challenge measured after 3 hrs; type: functional; how it was run: as §1
[4] = tested on: Rattus norvegicus; assay: Antiarthritic activity in Albino rat assessed as inhibition of Freund's complete adjuvant-induced paw volume at 100 mg/kg, po administered for 14 days daily once starting a day before adjuvant challenge measured on day 8; type: functional
How it was run: (§2)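 Female albino rats, 160±10 g, six per group, dosed orally once daily for 14 days starting the day before 0.1 ml Freund's complete adjuvant into the right hind paw subplantar surface. Both hind paw volumes, measured up to a mark at the lateral malleolus, taken before and daily after adjuvant.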

[5] = tested on: Rattus norvegicus; assay: Antipyretic activity in Wistar rat assessed as change in LPS-induced rectal temperature at 100 mg/kg, po administered 30 mins before LPS challenge after 2 hrs; type: functional
How it was run: (§3)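 Adult female Wistar rats, 170±20 g, fasted 24 h, dosed orally at 09:00; 30 min later E. coli 0111:B4 phenol-extracted LPS in apyrogenic saline given i.p. Rectal temperature by telethermometer probe just before and 1–7 h hourly after LPS; temperature index calculated from these readings. n = 6.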

[6] = tested on: Rattus norvegicus; assay: Antiinflammatory activity in […] 50 mg/kg, ip pretreated Wistar rat assessed as inhibition of carrageenan-induced hind paw edema volume at 100 mg/kg, po administered 60 mins before carrageenan challenge measured after 24 hrs; type: functional; how it was run: as §1
[7] = tested on: Rattus norvegicus; assay: Antiarthritic activity in Albino rat assessed as inhibition of Freund's complete adjuvant-induced paw volume at 100 mg/kg, po administered for 14 days daily once starting a day before adjuvant challenge measured on day 3; type: functional; how it was run: as §2
[8] = tested on: Rattus norvegicus; assay: Antiinflammatory activity in Wistar rat assessed as inhibition of carrageenan-induced hind paw edema volume at 100 mg/kg, po administered 60 mins before carrageenan challenge after 2 hrs relative to control; type: functional
[9] = tested on: Rattus norvegicus; assay: Antiarthritic activity in Albino rat assessed as inhibition of Freund's complete adjuvant-induced paw volume at 100 mg/kg, po administered for 14 days daily once starting a day before adjuvant challenge measured on day 13; type: functional; how it was run: as §2
[10] = tested on: Rattus norvegicus; assay: Antiinflammatory activity in […] 50 mg/kg, ip pretreated Wistar rat assessed as inhibition carrageenan-induced hind paw edema volume at 100 mg/kg, po administered 60 mins before carrageenan challenge measured after 2 hrs; type: functional; how it was run: as §1
[11] = tested on: Rattus norvegicus; assay: Antiinflammatory activity in […] 50 mg/kg, ip pretreated Wistar rat assessed as inhibition of carrageenan-induced hind paw edema volume at 100 mg/kg, po administered 60 mins before carrageenan challenge measured after 6 hrs; type: functional; how it was run: as §1
[12] = tested on: Rattus norvegicus; assay: Antiinflammatory activity in Wistar rat assessed as inhibition of carrageenan-induced hind paw edema volume at 100 mg/kg, po administered 60 mins before carrageenan challenge after 3 hrs relative to control; type: functional
[13] = tested on: Rattus norvegicus; assay: Gastrointestinal toxicity in Wistar rat assessed as ulcer index at 100 mg/kg, po after 6 hrs; type: organism-based; set-up: dose 100 mg/kg, route oral; conditions: in vivo
How it was run: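 Female Wistar rats, 175±25 g, fasted 24 h, dosed orally once; sacrificed 6 h later by cervical dislocation. Stomach opened along greater curvature, saline-washed, mucosa inspected with a hand lens. Lesions graded I (edema/hyperemia/petechiae), II (hemorrhagic lesions with small erosions), III (deep ulcers); UI = nI + 2nII + 3nIII. Mean ± SEM, n = 6.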

[14] = tested on: Rattus norvegicus; assay: Antipyretic activity in Wistar rat assessed as change in LPS-induced rectal temperature at 100 mg/kg, po administered 30 mins before LPS challenge after 1 hr; type: functional; how it was run: as §3
[15] = tested on: Rattus norvegicus; assay: Antipyretic activity in Wistar rat assessed as change in LPS-induced rectal temperature at 100 mg/kg, po administered 30 mins before LPS challenge after 7 hrs; type: functional; how it was run: as §3
[16] = tested on: Rattus norvegicus; assay: Antiarthritic activity in Freund's complete adjuvant challenged Albino rat model assessed as change in body weight at 100 mg/kg, po administered for 14 days daily once starting a day before adjuvant challenge; type: functional; conditions: 336 h, read-out: INH
[17] = tested on: Rattus norvegicus; assay: Antiinflammatory activity in po dosed Wistar rat assessed as inhibition of carrageenan-induced hind paw edema volume administered 60 mins before carrageenan challenge; type: functional
[18] = tested on: Rattus norvegicus; assay: Toxicity in Wistar rat assessed as mortality at up to 1000 mg/kg, po after 24 hrs; type: organism-based; set-up: dose 1000 mg/kg, route oral; conditions: in vivo
[19] = tested on: Rattus norvegicus; assay: Antipyretic activity in Wistar rat assessed as change in LPS-induced rectal temperature at 100 mg/kg, po administered 30 mins before LPS challenge after 3 hrs; type: functional; how it was run: as §3
[20] = tested on: Rattus norvegicus; assay: Antiinflammatory activity in Wistar rat assessed as inhibition of carrageenan-induced hind paw edema volume at 100 mg/kg, po administered 60 mins before carrageenan challenge after 4 hrs relative to control; type: functional
[21] = tested on: Rattus norvegicus; assay: Antiinflammatory activity in Wistar rat assessed as inhibition of carrageenan-induced hind paw edema volume at 100 mg/kg, po administered 60 mins before carrageenan challenge after 6 hrs relative to control; type: functional
[22] = tested on: Rattus norvegicus; assay: Antiinflammatory activity in Wistar rat assessed as inhibition of carrageenan-induced hind paw edema volume at 100 mg/kg, po administered 60 mins before carrageenan challenge after 24 hrs relative to control; type: functional
[23] = tested on: Rattus norvegicus; assay: Antiinflammatory activity in […] 50 mg/kg, ip pretreated Wistar rat assessed as inhibition of carrageenan-induced hind paw edema volume at 100 mg/kg, po administered 60 mins before carrageenan challenge measured after 4 hrs; type: functional; how it was run: as §1
[24] = tested on: Rattus norvegicus; assay: Gastrointestinal toxicity in Wistar rat assessed as ulcer index at 100 mg/kg, po after 14 days; type: organism-based; set-up: dose 100 mg/kg, route oral; conditions: in vivo, 336 h
How it was run: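 Gastric mucosa examined for ulceration at post-mortem of female albino rats sacrificed at the end of the 14-day once-daily oral dosing in the Freund's adjuvant arthritis study; ulcer index scored per animal. Mean ± SEM, n = 6.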

[25] = tested on: Rattus norvegicus; assay: Antipyretic activity in Wistar rat assessed as change in LPS-induced rectal temperature at 100 mg/kg, po administered 30 mins before LPS challenge after 4 hrs; type: functional; how it was run: as §3
[26] = tested on: Rattus norvegicus; assay: Antipyretic activity in Wistar rat assessed as change in LPS-induced rectal temperature at 100 mg/kg, po administered 30 mins before LPS challenge after 6 hrs; type: functional; how it was run: as §3
[27] = tested on: Rattus norvegicus; assay: Antipyretic activity in Wistar rat assessed as change in LPS-induced rectal temperature at 100 mg/kg, po administered 30 mins before LPS challenge after 5 hrs; type: functional; how it was run: as §3
[28] = tested on: Rattus norvegicus; assay: Antiinflammatory activity in Wistar rat assessed as inhibition of carrageenan-induced hind paw edema volume at 100 mg/kg, po administered 60 mins before carrageenan challenge after 1 hr relative to control; type: functional

SMILES: CCCCCCNC(=O)CC1CCc2cc(OC)c(OC)cc21 (stereo not given)
- inhibition in vivo at 100 mg/kg [1]: 82.2%
- inhibition (INH) [2]: 52.38%
- inhibition (INH) [3]: 43.08%
- inhibition in vivo at 100 mg/kg [4]: 28.8%
- Activity [5]: -0.94 °C
- inhibition (INH) [6]: 45.45%
- inhibition in vivo at 100 mg/kg [7]: 31.2%
- inhibition in vivo at 100 mg/kg [8]: 31%
- inhibition in vivo at 100 mg/kg [9]: 39.4%
- inhibition (INH) [10]: 36.58%
- inhibition (INH) [11]: 40.42%
- inhibition in vivo at 100 mg/kg [12]: 40.6%
- UI [13]: 0
- Activity [14]: -0.56 °C
- Activity [15]: 0.54 °C
- inhibition in vivo at 100 mg/kg [16]: 7.64 g
- ED30 [17]: 24 mg/kg
- Activity [18]: Non-toxic
- Activity [19]: -0.23 °C
- inhibition in vivo at 100 mg/kg [20]: 39.1%
- inhibition in vivo at 100 mg/kg [21]: 39.8%
- inhibition in vivo at 100 mg/kg [22]: 43.3%
- inhibition (INH) [23]: 38.6%
- UI [24]: 0
- Activity [25]: 0.11 °C
- Activity [26]: 0.53 °C
- Activity [27]: 0.38 °C
- inhibition in vivo at 100 mg/kg [28]: 46.9%

SMILES: COc1cc2c(cc1OC)C(CC(=O)NC1CCCCC1)CC2 (stereo not given)
- inhibition in vivo at 100 mg/kg [1]: 44.7%
- inhibition in vivo at 100 mg/kg [4]: 31.8%
- Activity [5]: -1.26 °C
- inhibition in vivo at 100 mg/kg [7]: 29%
- inhibition in vivo at 100 mg/kg [8]: 56%
- inhibition in vivo at 100 mg/kg [9]: 33.3%
- inhibition in vivo at 100 mg/kg [12]: 49.3%
- UI [13]: 0
- Activity [14]: -0.33 °C
- Activity [15]: 0.43 °C
- inhibition in vivo at 100 mg/kg [16]: 6.84 g
- ED30 [17]: 20 mg/kg
- Activity [18]: Non-toxic
- Activity [19]: -0.67 °C
- inhibition in vivo at 100 mg/kg [20]: 50%
- inhibition in vivo at 100 mg/kg [21]: 48.1%
- inhibition in vivo at 100 mg/kg [22]: 53.3%
- UI [24]: 0
- Activity [25]: 0.05 °C
- Activity [26]: 0.45 °C
- Activity [27]: 0.51 °C
- inhibition in vivo at 100 mg/kg [28]: 50%
